Arbovirus inh – antivirals against arbovirus infection | AID 1251 | actives 0.37% (n = 200,000) | arbovirus infection cell-based antiviral screen | inhibition, % at 10 µM; in the data active = inhibition above about 30%
Mcl1-Noxa inh – Mcl-1/Noxa interaction inhibition; Q07820; TR-FRET Mcl-1/Noxa peptide binding, 2 h; inhibition, % at 21.7 µM; actives 1.5% (n = 220,000);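 active = compounds that cut the protein-peptide binding signal by more than 50% relative to plate controls in a single-dose test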;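 also: His-tagged Mcl-1 with rhodamine Noxa BH3 peptide and terbium anti-His antibody; 0% = Mcl-1 plus Noxa peptide wells and 100% = peptide-only wells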
Target sequence (Q07820 whole entry, looked up): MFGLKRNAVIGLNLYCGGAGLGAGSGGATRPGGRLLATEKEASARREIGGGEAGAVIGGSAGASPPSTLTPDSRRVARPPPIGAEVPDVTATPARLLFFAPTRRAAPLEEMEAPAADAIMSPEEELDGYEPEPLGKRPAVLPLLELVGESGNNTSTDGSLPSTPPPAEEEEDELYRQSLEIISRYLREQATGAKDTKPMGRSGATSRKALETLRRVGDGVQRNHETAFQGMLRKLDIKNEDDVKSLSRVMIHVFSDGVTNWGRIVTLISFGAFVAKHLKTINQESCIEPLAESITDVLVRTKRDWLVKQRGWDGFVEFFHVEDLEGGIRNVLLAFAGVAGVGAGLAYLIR
Mcl-1 Bim block – human Bim-Mcl-1 interaction inhibition; Q07820; Bead-based flow cytometry, Bim peptide-Mcl-1 binding; inhibition, % at 10 µM; actives 0.1% (n = 190,000); AID 1009; in the data active = inhibition above about 40%;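 also: 0% = no compound tracer wells and 100% = peptide blocker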
Calb biofilm kill – mixtures killing C. albicans biofilm. inhibition, % at 7.6 µM. C. albicans biofilm persisters + clotrimazole, fluorescence viability; primary screen in compound mixtures of four per well. actives 0.02% (n = 120,000);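 active = inhibition above 30.3% in the primary screen of four-compound pools, then above 30% when the compound was retested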;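 also: compounds exposed to preformed 24 h biofilms for 48 h; 0% = untreated biofilm control and 100% = clotrimazole plus chlorhexidine kill blank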
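Incubation: 24 h biofilm formation, then 48 h compound exposure, 37 °C | Material: C. albicans biofilms | Buffer or medium: RPMI/MOPS medium, pH 7.0 | Measured by: 2-h Alamar Blue fluorescence, 535/590 nm excitation/emission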
Calpain2 inh – blocks pig calpain II enzyme activity; purified calpain II, fluorogenic peptide substrate, 30 min; inhibition, % at 16 µM; actives 0.37% (n = 220,000);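 active = inhibition above about 50%, limit read from the data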
Mcl1-Bid inh – Mcl-1/Bid interaction inhibition | AID 1021 | TR-FRET Mcl-1/Bid-Dy647 peptide binding, 1536-well | actives 0.97% (n = 220,000) | inhibition, % at 21.7 µM | Q07820;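 active = compounds that cut the binding signal by more than half at the single screening dose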;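 also: His-tagged Mcl-1 with europium anti-His antibody binding Bid BH3 peptide; 0% = Mcl-1 plus peptide wells and 100% = peptide-only wells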
The depositor's hits bear a star. In the library only some 2.8% were active in any assay of this set; here they are far more common.

CCNC(=O)C1CC(=O)N(CCCc2ccccc2)C(=Nc2ccccc2)S1 (stereo not drawn) was read as Mcl1-Noxa inh 2, Calb biofilm kill 25, Calpain2 inh -8 and Mcl1-Bid inh -21.
For O=C(Nn1c(SCc2cccc([N+](=O)[O-])c2)nc2ccccc2c1=O)c1ccccc1 the results were Arbovirus inh 39*, Mcl1-Noxa inh 7, Mcl-1 Bim block -3, Calb biofilm kill -3, Calpain2 inh -38 and Mcl1-Bid inh -14.
For O=C(O)c1cccc(Cn2c(Cl)c(/C=N/NC(=O)c3cc4ccccc4cc3O)sc2=O)c1 the results were Mcl1-Noxa inh 87*, Calb biofilm kill 19, Calpain2 inh 59* and Mcl1-Bid inh 50.
For CCOC(=O)c1cc2c(=O)n3cccc(C)c3nc2n(CCOC)c1=NC(C)=O the results were Mcl1-Noxa inh 8, Calb biofilm kill 16, Calpain2 inh -149 and Mcl1-Bid inh -1.
Screening COc1ccc2c(c1)c(=O)oc1cc3oc(C)c(C)c3cc12 returned Arbovirus inh -3, Mcl1-Noxa inh 56*, Mcl-1 Bim block -4, Calpain2 inh -47 and Mcl1-Bid inh 67*.
Cc1ccc(Cl)cc1N1CCN(C(=O)CN(c2ccccc2)S(=O)(=O)N(C)C)CC1 was read as Arbovirus inh -2, Mcl1-Noxa inh 14, Mcl-1 Bim block -2, Calb biofilm kill 2, Calpain2 inh 2 and Mcl1-Bid inh -32.
Cc1cc2nc(/N=C(\N)NC(=O)N3c4ccccc4Sc4ccccc43)nc(C)c2cc1C was read as Arbovirus inh 2, Mcl1-Noxa inh -8, Mcl-1 Bim block -1, Calb biofilm kill 11, Calpain2 inh -24 and Mcl1-Bid inh -39.
Screening CC(C)OCCCNc1ncc2c(n1)CC(c1ccccc1)CC2=O (stereo not drawn) returned Arbovirus inh 0, Mcl1-Noxa inh 60*, Mcl-1 Bim block 2, Calb biofilm kill 3, Calpain2 inh -19 and Mcl1-Bid inh -51.
`COc1ccc(NC(C)c2cc(Cl)ccc2O)cc1` (stereo not drawn) gave Arbovirus inh -24, Mcl1-Noxa inh 22, Mcl-1 Bim block -2, Calpain2 inh 50* and Mcl1-Bid inh -24.
For NNC(=O)c1ncoc1-c1ccc(Cl)cc1 the results were Mcl1-Noxa inh 7, Calb biofilm kill 17, Calpain2 inh -13 and Mcl1-Bid inh -13.
`CC(C)(C)OC(=O)NCCCC[C@H](NC(=O)c1nc[nH]c1C(=O)N1CCN(C(=O)OC(C)(C)C)CC1)C(=O)OC(C)(C)C` gave Arbovirus inh 1, Mcl1-Noxa inh -20, Mcl-1 Bim block 0, Calb biofilm kill 20, Calpain2 inh 12 and Mcl1-Bid inh -1.
`CCCn1c2c(c(O)c(C(=O)Nc3nc4ccccc4s3)c1=O)CCCC2` gave Arbovirus inh 43*, Mcl1-Noxa inh 18, Mcl-1 Bim block 2, Calb biofilm kill 11, Calpain2 inh 9 and Mcl1-Bid inh 14.
Screening COc1ccc(NC(=O)CN(C)CC(=O)Nc2ccccc2SC)cc1 returned Arbovirus inh 0, Mcl1-Noxa inh 18, Mcl-1 Bim block -3, Calb biofilm kill 22, Calpain2 inh 17 and Mcl1-Bid inh 51*.
Screening COc1cc(/C=C/C(=O)OCC(=O)Nc2ccc([N+](=O)[O-])cc2)ccc1O returned Mcl1-Noxa inh 26, Calb biofilm kill 6, Calpain2 inh -17 and Mcl1-Bid inh -24.
`COCCCN(C(=O)c1cccnc1SC)c1c(N)n(Cc2ccccc2)c(=O)[nH]c1=O` gave Arbovirus inh 8, Mcl1-Noxa inh 2, Mcl-1 Bim block 0, Calpain2 inh -23 and Mcl1-Bid inh -7.
`O=C(Nc1nccs1)c1ccc2c(=O)n3c(nc2c1)CCCCC3` gave Arbovirus inh 9, Mcl1-Noxa inh 0, Mcl-1 Bim block -12, Calb biofilm kill 17, Calpain2 inh 9 and Mcl1-Bid inh 1.
COc1cc(/C=C2\SC(c3ccccc3)=NC2=O)cc(Cl)c1O was read as Arbovirus inh -1, Mcl1-Noxa inh 73*, Mcl-1 Bim block 0, Calb biofilm kill 6, Calpain2 inh -22 and Mcl1-Bid inh -75.
C=CCSc1nc2c(c(=O)[nH]c(=O)n2C)n1C/C=C(/C)Cl was read as Arbovirus inh 2, Mcl1-Noxa inh 58*, Mcl-1 Bim block -4, Calpain2 inh 1 and Mcl1-Bid inh -1.
